Results as given in ChEMBL document CHEMBL4431391, “Exploration of substituted arylpiperazine-tetrazoles as promising dual norepinephrine and dopamine reuptake inhibitors” (Bioorg Med Chem, 2016).

What was measured:
Type in all cases: cell-based
[1] = biological target: Sodium-dependent noradrenaline transporter (Homo sapiens, UniProt P23975); assay: Inhibition of [3H]-5-norepinephrine reuptake in human NET expressed in HEK293 cells by liquid scintillation counting method
Summary of the method: (§1)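 HEK-293 cells grown in FBS-supplemented medium, transfected with human transporter (hDAT or hNET). Uptake of radiolabeled substrate ([3H]-DA for DAT, [3H]-NE for NET) at 20 nM was measured, with inhibition assessed as reduced uptake. Method adapted with slight modification from a literature procedure.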

[2] = biological target: Sodium-dependent serotonin transporter (Homo sapiens, UniProt P31645); assay: Inhibition of [3H]-5-hydroxytryptamine reuptake in human SERT expressed in HEK293 cells by liquid scintillation counting method
Sequence of Sodium-dependent serotonin transporter (P31645 whole entry): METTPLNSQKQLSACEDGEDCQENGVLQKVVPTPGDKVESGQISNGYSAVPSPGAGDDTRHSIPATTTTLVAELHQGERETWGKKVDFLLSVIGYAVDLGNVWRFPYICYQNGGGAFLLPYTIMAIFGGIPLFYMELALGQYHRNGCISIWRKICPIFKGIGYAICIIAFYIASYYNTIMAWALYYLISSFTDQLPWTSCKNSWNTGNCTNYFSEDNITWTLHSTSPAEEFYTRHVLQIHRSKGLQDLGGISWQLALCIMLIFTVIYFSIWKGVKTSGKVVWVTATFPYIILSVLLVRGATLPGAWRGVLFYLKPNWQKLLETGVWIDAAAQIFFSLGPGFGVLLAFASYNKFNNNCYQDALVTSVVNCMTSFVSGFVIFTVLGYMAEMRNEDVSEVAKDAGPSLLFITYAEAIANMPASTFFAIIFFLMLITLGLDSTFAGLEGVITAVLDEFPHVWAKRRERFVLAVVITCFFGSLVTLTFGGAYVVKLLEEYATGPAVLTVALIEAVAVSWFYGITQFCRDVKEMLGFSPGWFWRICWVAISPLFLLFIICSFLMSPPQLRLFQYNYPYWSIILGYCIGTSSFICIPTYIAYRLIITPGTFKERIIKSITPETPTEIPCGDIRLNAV

[3] = biological target: Sodium-dependent dopamine transporter (Homo sapiens, UniProt Q01959); assay: Inhibition of [3H]-5-dopamine reuptake in human DAT expressed in HEK293 cells by liquid scintillation counting method; summary of the method: as §1
Sequence of Sodium-dependent dopamine transporter (Q01959 whole entry): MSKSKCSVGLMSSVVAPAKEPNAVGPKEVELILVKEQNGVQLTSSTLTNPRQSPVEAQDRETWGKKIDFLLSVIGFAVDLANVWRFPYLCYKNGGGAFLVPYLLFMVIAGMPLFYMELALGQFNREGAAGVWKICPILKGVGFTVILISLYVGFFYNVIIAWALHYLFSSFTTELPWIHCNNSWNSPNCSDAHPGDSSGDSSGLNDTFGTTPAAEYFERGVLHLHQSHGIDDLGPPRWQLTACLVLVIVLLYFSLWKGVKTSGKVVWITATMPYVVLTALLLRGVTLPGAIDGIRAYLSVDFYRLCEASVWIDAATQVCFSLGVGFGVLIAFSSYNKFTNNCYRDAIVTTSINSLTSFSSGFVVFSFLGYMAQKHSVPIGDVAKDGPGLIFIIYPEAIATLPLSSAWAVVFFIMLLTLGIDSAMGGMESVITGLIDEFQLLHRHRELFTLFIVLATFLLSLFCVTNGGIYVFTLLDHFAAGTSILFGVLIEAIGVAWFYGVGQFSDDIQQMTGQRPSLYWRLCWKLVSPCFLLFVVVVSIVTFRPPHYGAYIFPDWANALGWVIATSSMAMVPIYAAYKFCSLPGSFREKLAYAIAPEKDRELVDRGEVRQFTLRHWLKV

Sequence of Sodium-dependent noradrenaline transporter (P23975 whole entry): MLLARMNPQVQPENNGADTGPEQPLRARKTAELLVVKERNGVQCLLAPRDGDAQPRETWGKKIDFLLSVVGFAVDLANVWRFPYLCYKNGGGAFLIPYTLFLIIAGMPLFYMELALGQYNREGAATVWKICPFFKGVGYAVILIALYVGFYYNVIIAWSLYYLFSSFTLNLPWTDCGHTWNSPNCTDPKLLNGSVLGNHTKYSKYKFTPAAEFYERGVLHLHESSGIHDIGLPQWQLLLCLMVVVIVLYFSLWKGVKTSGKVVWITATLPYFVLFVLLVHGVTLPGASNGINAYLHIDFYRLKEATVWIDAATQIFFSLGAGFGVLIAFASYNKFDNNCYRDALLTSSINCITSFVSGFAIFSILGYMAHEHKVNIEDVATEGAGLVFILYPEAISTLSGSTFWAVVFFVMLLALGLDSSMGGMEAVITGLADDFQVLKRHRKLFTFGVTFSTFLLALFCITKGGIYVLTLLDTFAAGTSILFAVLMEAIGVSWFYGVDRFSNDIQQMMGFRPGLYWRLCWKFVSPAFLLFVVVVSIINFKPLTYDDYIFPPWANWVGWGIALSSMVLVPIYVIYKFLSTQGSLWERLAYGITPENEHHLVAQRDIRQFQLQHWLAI

Compound	IC50 [1]	IC50 [2]	IC50 [3]
c1ccc(C(c2ccccc2)c2nnnn2CCCCN2CCN(c3ncccn3)CC2)cc1	8540 nM	> 10000 nM	> 10000 nM
Fc1cc(Cl)ccc1N1CCN(CCCn2nnnc2C(c2ccccc2)c2ccccc2)CC1	1100 nM	–	2250 nM
Fc1ccc(N2CCN(CCCn3nnnc3C(c3ccccc3)c3ccccc3)CC2)cc1	80 nM	–	2480 nM
Brc1ccc(N2CCN(CCCn3nnnc3C(c3ccccc3)c3ccccc3)CC2)cc1	1200 nM	–	910 nM
COc1ccc(N2CCN(CCCn3nnnc3C(c3ccccc3)c3ccccc3)CC2)cc1	1060 nM	–	3850 nM
COc1ccccc1N1CCN(CCCn2nnnc2C(c2ccccc2)c2ccccc2)CC1	500 nM	> 10000 nM	1040 nM
Clc1cccc(N2CCN(CCn3nnnc3C(c3ccccc3)c3ccccc3)CC2)c1Cl	> 10000 nM	> 10000 nM	> 10000 nM
c1ccc(C(c2ccccc2)c2nnnn2CCN2CCN(c3ncccn3)CC2)cc1	> 10000 nM	> 10000 nM	> 10000 nM
Clc1cccc(N2CCN(CCCn3nnnc3C(c3ccccc3)c3ccccc3)CC2)c1Cl	1100 nM	> 10000 nM	3040 nM
Clc1cccc(N2CCN(CCCn3nnnc3C(c3ccccc3)c3ccccc3)CC2)c1	1620 nM	–	4740 nM
Cc1cccc(C)c1N1CCN(CCCn2nnnc2C(c2ccccc2)c2ccccc2)CC1	1720 nM	–	3720 nM
COc1ccccc1N1CCN(CCCCn2nnnc2C(c2ccccc2)c2ccccc2)CC1	10000 nM	> 10000 nM	> 10000 nM
c1ccc(C(c2ccccc2)c2nnnn2CCCCN2CCN(c3ccccn3)CC2)cc1	4700 nM	> 10000 nM	> 10000 nM
COc1ccccc1N1CCN(CCn2nnnc2C(c2ccccc2)c2ccccc2)CC1	> 10000 nM	> 10000 nM	> 10000 nM
c1ccc(C(c2ccccc2)c2nnnn2CCN2CCN(c3ccccn3)CC2)cc1	> 10000 nM	> 10000 nM	> 10000 nM
Fc1cccc(F)c1N1CCN(CCCn2nnnc2C(c2ccccc2)c2ccccc2)CC1	510 nM	–	820 nM
Clc1ccc(N2CCN(CCCn3nnnc3C(c3ccccc3)c3ccccc3)CC2)cc1Cl	4000 nM	–	4200 nM

Compound	IC50 [1]	IC50 [2]	IC50 [3]
Clc1cccc(N2CCN(CCCCn3nnnc3C(c3ccccc3)c3ccccc3)CC2)c1Cl	8870 nM	> 10000 nM	> 10000 nM
Clc1ccc(N2CCN(CCCn3nnnc3C(c3ccccc3)c3ccccc3)CC2)c(Cl)c1	2050 nM	–	3590 nM
Fc1ccc(N2CCN(CCCn3nnnc3C(c3ccccc3)c3ccccc3)CC2)c(F)c1	2160 nM	–	2900 nM
Clc1ccccc1N1CCN(CCCn2nnnc2C(c2ccccc2)c2ccccc2)CC1	670 nM	–	1010 nM
FC(F)(F)c1cccc(N2CCN(CCCn3nnnc3C(c3ccccc3)c3ccccc3)CC2)c1	2480 nM	–	5580 nM
Cc1ccc(N2CCN(CCCn3nnnc3C(c3ccccc3)c3ccccc3)CC2)cc1	870 nM	–	1420 nM
Clc1ccc(N2CCN(CCCCn3nnnc3C(c3ccccc3)c3ccccc3)CC2)cc1	> 10000 nM	> 10000 nM	> 10000 nM
FC(F)(F)c1ccc(N2CCN(CCCn3nnnc3C(c3ccccc3)c3ccccc3)CC2)cc1	> 10000 nM	–	> 10000 nM
Fc1ccc(C(F)(F)F)cc1N1CCN(CCCn2nnnc2C(c2ccccc2)c2ccccc2)CC1	1090 nM	–	2250 nM
c1ccc(C(c2ccccc2)c2nnnn2CCCN2CCN(c3ccccc3)CC2)cc1	1450 nM	–	1640 nM
c1ccc(C(c2ccccc2)c2nnnn2CCCN2CCN(c3ncccn3)CC2)cc1	800 nM	> 10000 nM	1140 nM
c1ccc(C(c2ccccc2)c2nnnn2CCCN2CCN(c3ccccn3)CC2)cc1	920 nM	> 10000 nM	1430 nM
Clc1ccc(N2CCN(CCn3nnnc3C(c3ccccc3)c3ccccc3)CC2)cc1	> 10000 nM	> 10000 nM	> 10000 nM
Fc1ccccc1N1CCN(CCCn2nnnc2C(c2ccccc2)c2ccccc2)CC1	350 nM	–	1330 nM
Fc1cccc(N2CCN(CCCn3nnnc3C(c3ccccc3)c3ccccc3)CC2)c1	1890 nM	–	1470 nM
Clc1ccc(N2CCN(CCCn3nnnc3C(c3ccccc3)c3ccccc3)CC2)cc1	460 nM	> 10000 nM	1200 nM
